Measurements collected from several papers.
Compare with care: the assays were run in different laboratories.
Target: Membrane-associated tyrosine- and threonine-specific cdc2-inhibitory kinase (PKMYT1, Homo sapiens, UniProt Q99640)
Sequence (Q99640 1-499, as in one of the studies): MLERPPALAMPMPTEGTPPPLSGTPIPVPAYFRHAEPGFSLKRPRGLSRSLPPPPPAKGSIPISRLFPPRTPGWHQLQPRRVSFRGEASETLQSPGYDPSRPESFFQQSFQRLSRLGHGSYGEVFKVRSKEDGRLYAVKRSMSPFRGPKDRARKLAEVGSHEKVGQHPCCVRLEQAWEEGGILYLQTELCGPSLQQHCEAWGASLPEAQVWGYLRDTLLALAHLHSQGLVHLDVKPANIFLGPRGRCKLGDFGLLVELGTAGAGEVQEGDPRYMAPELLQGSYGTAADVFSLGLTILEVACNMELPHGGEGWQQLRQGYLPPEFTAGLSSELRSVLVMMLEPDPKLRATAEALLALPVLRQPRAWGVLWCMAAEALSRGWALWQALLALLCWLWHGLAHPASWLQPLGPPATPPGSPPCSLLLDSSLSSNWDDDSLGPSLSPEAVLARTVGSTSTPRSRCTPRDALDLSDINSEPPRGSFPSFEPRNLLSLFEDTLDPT

`FC(F)(F)Oc1cccc(-c2cnc3ccc(-c4ccncc4)nn23)c1` gave a remaining binding of 67% (cell-free assay; competition with immobilised ligand; 5 µM).
The remaining binding of `O=C(NCCCN1CCOCC1)c1ccc(Nc2nccc(-c3cc4ccccc4s3)n2)cc1` is reported as 84% (binding; competition with immobilised ligand; 1 µM).
`COc1ncc2cc3ccccc3nc2c1C#N` has a remaining binding of 100% (cell-free assay; competition with immobilised ligand; 5 µM).
`CCOC(=O)c1cc2cc(-c3cc(C(=O)NCc4ccc(C(=O)O)cc4)nn3C)ccc2[nH]1` has a remaining binding of 100% (cell-free assay; competition with immobilised ligand; 0.1 µM).
For `CN(CCCC(F)(F)F)c1nccc(-c2cnn3ncccc23)n1`, the remaining binding was 93% (binding; 1 µM).
With `Cn1nc(C(F)(F)F)cc1-c1cnc(N2CCc3cc(S(=O)(=O)Nc4c(F)cc(Cl)cc4F)cc(N4CCCC4=O)c32)nc1` the remaining binding was 93% (cell-free assay; competition with immobilised ligand; 1 µM).
For `O=C(Nc1c[nH]nc1C(=O)NC1CCNCC1)c1cc(F)cc(F)c1`, the remaining binding was 83% (binding; competition with immobilised ligand; 1 µM).
The remaining binding of `COc1ccnn2ncc(-c3ccnc(N(C)C)n3)c12` is reported as 100% (binding; 1 µM).
`COc1cc(-c2cn(C3CCc4ccccc4N(CC(F)(F)F)C3=O)nn2)ccc1-n1ccc(C)n1` (centres unmarked) has a remaining binding of 100% (cell-free assay; competition with immobilised ligand; 1 µM).
The remaining binding of `CCN1CCN(Cc2ccc(C(=O)Nc3ccc(C)c(Oc4ccc5c(c4)CC(=O)N5)c3)cc2C(F)(F)F)CC1` is reported as 70% (binding; competition with immobilised ligand; 1 µM).
For `NS(=O)(=O)c1cc(NC(=O)Cc2ccccc2)ccc1Oc1cccc(Cl)c1`, the remaining binding was 96% (cell-free assay; competition with immobilised ligand; 1 µM).
`CN(C)c1nccc(-c2cnn3ncccc23)n1` gave a remaining binding of 100% (binding; 1 µM).
`COc1cnc(Nc2cccc(S(N)(=O)=O)c2)nc1N1CCN(c2ccccc2)C(=O)C1` gave a remaining binding of 86% (binding; competition with immobilised ligand; 1 µM).
`CN(c1nccc(-c2cnn3ncccc23)n1)C1CC1` has a remaining binding of 88% (binding; 1 µM).
The remaining binding of `CN1CCN(c2cnc3c(C4CCN(C(=O)c5ccc(OC(F)(F)F)cc5N)CC4)ncnc3c2)CC1` is reported as 100% (cell-free assay; competition with immobilised ligand; 1 µM).
With `O=C(NCCCN1CCOCC1)c1ccc(Nc2ncc(Cl)c(-c3ccc(Cl)s3)n2)cc1` the remaining binding was 100% (binding; competition with immobilised ligand; 1 µM).
`N[C@@H]1CCN(c2nccc(-c3cnn4ncccc34)n2)C1` has a remaining binding of 100% (binding; 1 µM).
The remaining binding of `Cc1cnc(Nc2ccc(C(=O)N3CCC(N4CCCC4)CC3)cc2)nc1-c1cc2ccccc2s1` is reported as 80% (binding; competition with immobilised ligand; 1 µM).
`CS(=O)(=O)N1CCCC(NC(=O)[C@H](CCC2CCCCC2)NC(=O)c2ccc(CNC(=O)c3cnc4ccccn34)cc2)C1` (some centres unmarked) has a remaining binding of 100% (cell-free assay; competition with immobilised ligand; 0.1 µM).
With `CN(C)c1ncc(F)c(-c2cnn3ncccc23)n1` the remaining binding was 97% (binding; 1 µM).
